The test system of series [1] is Human immunodeficiency virus 1. Kind of series: Antiviral activity against NNRTI-resistant HIV1 isolate N119 infected in PHA-stimulated human PBMC assessed as reduction in p24 level after 7 days by ELISA. The series is classed as functional, organism-based. Conditions: Human immunodeficiency virus 1, isolate N119, PBMC, 168 h. The gist of the method: (§1)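 Donor PBMCs in R-3 medium (RPMI 1640, 15−20% FBS, 5% IL-2, penicillin/streptomycin, 2 mM L-glutamine), PHA-stimulated (2−3 μg/mL) 7 days; 1 × 10^5 cells/well with compound, challenged with 1000 TCID50 virus. p24 in supernatant by ELISA after 7 days. Seven concentrations (5, 1, 0.2, 0.04, 0.008, […], 0 μg/mL); IC50 versus no-drug wells; AZT positive control; three experiments, each triplicate.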
For orientation: In an ELISA, binding on a coated surface is turned into a signal by an enzyme label.

In series [2] the test system is Human immunodeficiency virus 1. Kind of series: Antiviral activity against NRTI-resistant HIV1 isolate 1617-1 infected in PHA-stimulated human PBMC assessed as reduction in p24 level after 7 days by ELISA. The series is classed as functional, organism-based. The note with it: Human immunodeficiency virus 1, isolate 1617-1, PBMC, 168 h. A digest of the protocol: as §1

Series [3] deals with Human immunodeficiency virus 1. Kind of series: Antiviral activity against HIV1 isolate LAV infected in PHA-stimulated human PBMC assessed as reduction in p24 level after 7 days by ELISA. The series is classed as functional, organism-based. Conditions: Human immunodeficiency virus 1, isolate LAV, 168 h. A digest of the protocol: as §1
The subject of series [4] is Human immunodeficiency virus 1. Kind of series: Antiviral activity against HIV1 virions derived from […] or HIV/HA virions infected 293T cells using human A549 cells as target cells assessed as inhibition of viral replication using compound pre-mixed virions followed by incubation with target cells for 24 hrs by luciferase reporter gene assay based defective HIV1 pseudoviral assay. The note with it: Human immunodeficiency virus 1, 24 h. Type of series: functional, organism-based. The gist of the method: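 Pseudovirions made by cotransfecting 293T cells with VSV-G, or HA plus NA, envelope plasmids and pNL4-3-Luc.R-.E- vector; supernatant collected at 48 h and filtered. A549 cells, 0.5 × 10^5/well in DMEM. Virus (~2 × 10^6 RLUs) premixed with sample, incubated with cells 24 h, then medium replaced. Luciferase read in lysates 48 h postinfection. Three experiments, each triplicate.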
On the technique in general: In a reporter assay the amount or activity of a reporter protein is the signal.

Series [5] relates to Human immunodeficiency virus 1. Kind of series: Antiviral activity against HIV1 isolate SF162 infected in PHA-stimulated human PBMC assessed as reduction in p24 level after 7 days by ELISA. The series is classed as functional, organism-based. The gist of the method: as §1
Series [6] deals with A549. Kind of series: Cytotoxicity against human A549 cells at 19 uM after 48 hrs by CellTiter 96 AQueous one solution cell proliferation assay. Conditions: a549, 48 h. Type of series: cell-based. The gist of the method: (§2)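 About 5000 cells/well in DMEM with FBS and penicillin/streptomycin; compound in DMSO added next day, 24 h at 37 °C, 5% CO2, then medium replaced. At 48 h after addition, CellTiter 96 Aqueous One added for 4 h, stopped with 10% SDS, absorbance read at 450 nm.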

Series [7] relates to Human immunodeficiency virus 1. Kind of series: Antiviral activity against HIV1 isolate BAL infected in PHA-stimulated human PBMC assessed as reduction in p24 level after 7 days by ELISA. The series is classed as functional, organism-based. A digest of the protocol: as §1
In series [8] the test system is HeLa. Kind of series: Cytotoxicity against human HeLa cells at 19 uM after 48 hrs by CellTiter 96 AQueous one solution cell proliferation assay. Type of series: cell-based. A digest of the protocol: as §2
In series [9] the test system is Human immunodeficiency virus 1. Kind of series: Antiviral activity against HIV1/VSV-G pseudovirus infected in human A549 cells assessed as downregulation of R/U5 gene expression at 0.005 ug/ml after 48 hrs by Taqman-based real-time PCR analysis. Type of series: functional. The note with it: Human immunodeficiency virus 1, A549, 48 h. The gist of the method:
(§3)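 A549 cells infected with VSV-G/HIV pseudovirus while treated with compound or AZT, 10-fold dilutions from 5 μg/mL, triplicate. After 48 h, cells processed for reverse transcription and TaqMan real-time PCR. R/U5 amplicon reads early transcripts, U5/gag reads late transcripts; GAPDH and 18S as internal controls.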
A general note: Real-time PCR tracks product formation cycle by cycle.

For series [10], the system named is Human immunodeficiency virus 1. Kind of series: Antiviral activity against HIV1 isolate LAV0.04 infected in PHA-stimulated human PBMC assessed as reduction in p24 level after 7 days by ELISA. Type of series: functional, organism-based. A digest of the protocol:
as §1

For series [11], the system named is Human immunodeficiency virus 1. Kind of series: Antiviral activity against HIV1/VSV-G pseudovirus infected in human A549 cells assessed as downregulation of U5/gag gene expression at 0.005 ug/ml after 48 hrs by Taqman-based real-time PCR analysis. The series is classed as functional. The note with it: Human immunodeficiency virus 1, A549, 48 h. The gist of the method: as §3

Series [12] is described as follows: Cytotoxicity against human PBMC after 48 hrs by CellTiter 96 AQueous one solution cell proliferation assay. The series is classed as cell-based.
In series [13] the test system is Human immunodeficiency virus 1. Kind of series: Antiviral activity against HIV1 isolate 89.6 infected in PHA-stimulated human PBMC assessed as reduction in p24 level after 7 days by ELISA. Type of series: functional, organism-based. A digest of the protocol:
as §1

Series [14] has as its system Human immunodeficiency virus 1. Kind of series: Antiviral activity against HIV1/VSV-G pseudovirus infected in human A549 cells assessed as downregulation of R/U5 gene expression after 48 hrs by Taqman-based real-time PCR analysis. The series is classed as functional. A digest of the protocol: as §3
In series [15] the test system is Human immunodeficiency virus 1. Kind of series: Antiviral activity against HIV1/VSV-G pseudovirus infected in human A549 cells assessed as downregulation of U5/gag gene expression after 48 hrs by Taqman-based real-time PCR analysis. Type of series: functional. The gist of the method:
as §3

Setting [16] is: Human immunodeficiency virus 1, isolate SF162, PBMC, 168 h.
[17] abbreviates: Human immunodeficiency virus 1, isolate BAL, PBMC, 168 h.
[18] abbreviates: Human immunodeficiency virus 1, isolate LAV0.04, PBMC, 168 h.
Where [19] appears, read: Human immunodeficiency virus 1, isolate 89.6, PBMC, 168 h.

By IC50 is commonly meant the concentration at which inhibition is half-maximal. Take `Cc1ccnc2c1NC(=O)c1cccnc1N2C1CC1` [NEVIRAPINE]: the values for the IC50 in series [1], in series [2] and in [3] were over 100 µM, 0.156 µM and 0.532 µM, respectively.
In the case of `COc1cc2c(O[C@@H]3OC[C@@H](O)[C@H](O)[C@H]3O)c3c(c(-c4ccc5c(c4)OCO5)c2cc1OC)C(=O)OC3`, the IC50 in series [4] stood at 0.51 µM.
With `COc1cc2c(O[C@@H]3O[C@H](CO)[C@@H](O)[C@H](O)[C@H]3O)c3c(c(-c4ccc5c(c4)OCO5)c2cc1OC)C(=O)OC3`, the IC50 in series [4] turned out to be 0.77 µM.
For the molecule `COc1cc2c(O)c3c(c(-c4ccc5c(c4)OCO5)c2cc1OC)C(=O)OC3` [DIPHYLLIN], in series [4], the half-maximal inhibitory concentration (IC50) worked out at 1.71 µM.
Usually inhibition stands for the share of the control response that was lost under treatment. Usually CC50 stands for the concentration that lowers cell viability or growth by half. Higher therefore signals better tolerance by the cells. Consider `COc1cc2c(O[C@@H]3O[C@H](C)[C@@H](O)[C@H](O)[C@H]3O)c3c(c(-c4ccc5c(c4)OCO5)c2cc1OC)C(=O)OC3` [PATENTIFLORIN A], for which the IC50 in series [1] turned out to be 0.047 µM; in series [5] (setting [16]) it was 0.037 µM; in series [5] (pbmc), 0.03 µM; in series [2] it was 0.061 µM; in series [7] (setting [17]), 0.03 µM; in series [7] (pbmc), 0.032 µM. Moreover, the IC50 was 0.108 µM in [3]; 0.024 µM in series [10] (setting [18]); 0.032 µM in [10] (pbmc); 0.032 µM in series [13] (setting [19]); 0.031 µM in series [13] (pbmc); 0.0269 to 0.027 µM in series [4]. Also, the Activity entry was “Dose-dependent effect” in series [5]; “Non-Toxic” in [6]; “Dose-dependent effect” in series [7]; “Non-Toxic” in [8]; “Dose-dependent effect” in [10]; “Dose-dependent effect” in [13]. For the same molecule, the inhibition at 0.005 µg/mL in series [9] and in series [11] was 75% in each case. In addition, in series [12], the CC50 at 48 h was 75 µM.
In the case of `Cc1cn([C@H]2C[C@H](N=[N+]=[N-])[C@@H](CO)O2)c(=O)[nH]c1=O` [ZIDOVUDINE], the IC50 in series [1] was 0.0052 µM; in [5] (setting [16]) it was 0.085 µM; in series [2] it was 3.51 µM; in [7] (setting [17]), 0.077 µM; in series [3], 0.072 µM; in [10] (setting [18]) it was 0.079 µM. The IC50 in [13] (setting [19]) worked out at 0.095 µM. Further, the Activity result in series [5], in series [14], in [7], in [10], in series [15] and in [13] was “Dose-dependent effect” in each case. Moreover, the “inhibition (INH)” value in [14] and in [15] was 40% each time.
